Reference: paper PMC8520753 (CPT: Pharmacometrics & Systems Pharmacology, 2021)
“Also recorded” adds a separate entry of the source. Read-outs that look alike come from different tables or passages of the source.

Tests used:
[1] = cited from earlier work
[2] = Refined pediatric population pharmacokinetic; type: in vivo, children (pediatric patients); conditions: for Relative oral bioavailability: set to 100% for 0.12 mg/kg
In short: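 Children from birth to <18 y (VTE and post-Fontan) received oral bodyweight-adjusted rivaroxaban at 0.4 mg–20 mg, as single or multiple o.d./b.i.d./t.i.d. doses of tablet, oral suspension or granules. Plasma concentrations were fitted by PopPK with an 82.48 kg adult reference weight. Age, dose/kg on F1, formulation on ka, renal function and Fontan were screened graphically, then against random-effect estimates.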

[3] = integrated PopPK model in adults; cited from earlier work
[4] = cited from earlier work; remark: listed apart in the source
[5] = subject with a bodyweight of 70 kg; cited from earlier work
CYP3A7 = CYP3A7 (Homo sapiens, UniProt P24462); assay: In vitro analyses of CYP3A7 contribution; type: in vitro ADME; conditions: historic and recently repeated in vitro analyses, unpublished, data on file
[6] = PopPK fixed effect, children, reference BW 82.48 kg

CYP3A7, sequence (P24462 whole entry): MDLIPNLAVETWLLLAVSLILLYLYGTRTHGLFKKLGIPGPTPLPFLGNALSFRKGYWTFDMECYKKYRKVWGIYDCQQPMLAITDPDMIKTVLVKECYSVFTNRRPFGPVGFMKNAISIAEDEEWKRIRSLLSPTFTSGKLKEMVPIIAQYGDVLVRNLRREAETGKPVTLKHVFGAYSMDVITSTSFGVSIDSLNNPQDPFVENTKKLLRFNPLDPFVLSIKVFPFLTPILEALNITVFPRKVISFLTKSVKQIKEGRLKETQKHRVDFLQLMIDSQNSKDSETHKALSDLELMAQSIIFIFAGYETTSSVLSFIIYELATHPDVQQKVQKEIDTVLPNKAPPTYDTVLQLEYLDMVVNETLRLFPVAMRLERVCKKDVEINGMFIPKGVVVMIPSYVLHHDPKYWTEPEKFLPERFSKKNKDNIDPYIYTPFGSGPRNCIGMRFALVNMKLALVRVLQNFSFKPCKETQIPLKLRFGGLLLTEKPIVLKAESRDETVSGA

ka, tablet, granules for oral suspension and diluted ready-to-use oral suspension [2]: 0.799 h⁻¹ | ka, undiluted ready-to-use oral suspension [2]: 0.226 h⁻¹ | ka for tablets, granules and diluted suspension ([2]; PopPK fixed effect, children): 0.799 h⁻¹ | ka for undiluted suspension ([2]; PopPK fixed effect, children): 0.226 h⁻¹ | CL for subject with BW of 82.48 kg [2, 6]: 8.02 L/h | Q for subjects with BW of 82.48 kg [2, 6]: 2.50 L/h | Vc for subject with BW of 82.48 kg [2, 6]: 53.2 L | Vp for subject with BW of 82.48 kg [2, 6]: 59.1 L | Exponent to scale Vc and Vp on BW ([2]; allometric exponent, assumed identical for Vc and Vp): 0.821 | Exponent to scale Q on BW ([2]; allometric exponent, children): 0.761 | Relative oral bioavailability ([2]; at 0.30 mg/kg): 79.1% | Relative oral bioavailability ([2]; at 0.50 mg/kg): 68.1% | Effect of bodyweight on CL, Q, Vc and Vp ([2]; covariate analysis): significant effect | Effect of age on CL or F1 ([2]; covariate analysis, age 0 to 18 years): No effect | Effect of comedication (weak or moderate CYP3A4 inhibitors, CYP3A4 inducers) on CL or F1 ([2]; exploratory evaluation): no significant effect | clearance ([2]; human, plasma, oral): 134 mL/min | ωCL2 (exponential), interindividual variability ([2]; random effect on CL): 0.0705 | ωF12 (exponential), interindividual variability ([2]; random effect on F1): 0.0612 | Population variation of CL (interindividual variability) ([2]; sqrt{exp(ω^2)-1}*100): 27.0% | Population variation of F1 (interindividual variability) ([2]; sqrt{exp(ω^2)-1}*100): 25.1% | Contribution of CYP3A7 to the high clearance below 2 years (CYP3A7): could also be excluded
SMILES: O=C(NC[C@H]1CN(c2ccc(N3CCOCC3=O)cc2)C(=O)O1)c1ccc(Cl)s1 [rivaroxaban]
Biopharmaceutics Classification System class [1]: class 2 | Influence of renal function on PK ([2]; covariate analysis, four approaches, eGFR 43.8 to 456 ml/min/1.73 m^2): None of the four methods to test for an influence of renal function led to a significant improvement; also recorded: None of the four tested methods could improve the model fit | Dose-dependency of relative oral bioavailability ([2]; ~0.1 to 0.5 mg/kg single doses): decrease with increasing dose per bodyweight | Total plasma clearance [3]: 6.58 L/h | Share of elimination by CYP3A, glomerular filtration and tubular secretion ([4]; adult mass balance data): ~ 54% | Excreted unchanged via feces ([4]; adult mass balance): 7% | Share of elimination by CYP2J2 ([4]; adult mass balance): 14% | Share of elimination by CYP-independent hydrolysis ([4]; adult mass balance): 14% | Unaccounted in the mass balance study ([4]; adult mass balance): 11% | Total plasma clearance [5]: 7.26 L/h
